Experimental data from ChEMBL document CHEMBL3763019, “Discovery of benzenesulfonamide derivatives as potent PI3K/mTOR dual inhibitors with in vivo efficacies against hepatocellular carcinoma” (Bioorg Med Chem, 2016).

Assays:
[1] = Antiproliferative activity against human SKOV3 cells incubated for 48 hrs by sulforhodamine B assay; type: functional; conditions: SK-OV-3, 48 h
Summary of the method: (§1)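 Run externally by the US National Cancer Institute as part of its 60 human cancer cell line cytotoxicity screen (NCI-60).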

[2] = Antitumor activity against human Bel7404 cells xenografted in BALB/c nude mouse assessed as reduction in tumor volume at 30 mg/kg, po qd for 14 consecutive days relative to control; type: functional, BEL-7404; design: scale not given: the % may be the effect or the level left
Summary of the method: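 Male BALB/c nude mice carried implanted BEL-7404 tumours and were randomized once tumours reached 100–300 mm³ (about 12 days); there were 6 per treated group and 8 controls. Drug in 5% polysorbate 80/water was given orally once daily for 14 days from day 13. Tumour volume (1/2·a·b·b) and body weight were tracked, with sacrifice on day 29. The read-out was relative tumour volume versus vehicle, reported as mean SE.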

K562 = assay: Antiproliferative activity against human K562 cells incubated for 48 hrs by sulforhodamine B assay; type: functional; conditions: K562, 48 h; summary of the method: as §1
[3] = Antiproliferative activity against human RPMI8226 cells incubated for 48 hrs by sulforhodamine B assay; type: functional; conditions: RPMI-8226, 48 h
[4] = Antiproliferative activity against human COLO205 cells incubated for 48 hrs by sulforhodamine B assay; type: functional; conditions: COLO 205, 48 h; summary of the method: as §1
[5] = Antiproliferative activity against human SF268 cells incubated for 48 hrs by sulforhodamine B assay; type: functional; conditions: SF-268, 48 h; summary of the method: as §1
[6] = Antiproliferative activity against human SNB19 cells incubated for 48 hrs by sulforhodamine B assay; type: functional; conditions: SNB-19, 48 h; summary of the method: as §1
[7] = read-out: pLC50 (the source's name) (converted)

Work on `COc1ncc(-c2ccc3nccc(C#CCN4CCN(S(C)(=O)=O)CC4)c3c2)cc1NS(=O)(=O)c1ccc(F)cc1F` yielded a GI50 [1] of 0.0174 µM, a CC50 [1, 7] of 33.9 µM and a TGI ([1]; read-out: pTGI (converted)) of 0.229 µM. The Activity [2] was 52%, the GI50 (K562) was 0.646 µM and the CC50 (K562; [7]) was over 100 µM. For the same compound, the TGI (K562; read-out: pTGI (converted)) was 17 µM, the GI50 [3] was 0.263 µM and the TGI ([3]; read-out: pTGI (converted)) was 1.45 µM. The GI50 [4] was 0.0427 µM, the CC50 [4, 7] was 7.24 µM and the TGI ([4]; read-out: pTGI (converted)) was 1.12 µM. It also gave a GI50 [5] of 0.11 µM, a CC50 [5, 7] of 25.1 µM and a TGI ([5]; read-out: pTGI (converted)) of 2.88 µM. The GI50 [6] was 0.355 µM, the CC50 [6, 7] was 15.1 µM and the TGI ([6]; read-out: pTGI (converted)) was 2.51 µM.
